Reference: ChEMBL document CHEMBL1135577, “Synthesis and biological evaluation of structurally highly modified analogues of the antimitotic natural product curacin A” (J Med Chem, 2002)
pIC50: −log10 of the molar value.

Legend:
A2780 [1] = test: Tested for colchicine binding inhibition, using human ovarian cancer cell lines (at 5 uM ); assay type: functional
Outline: (§1)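 [3H]colchicine (5 μM) was incubated with 1 μM tubulin and agent (1-250 μM) or DMSO vehicle (5% v/v) at 30 °C for 15 min or 37 °C for 10 min, in 1 M monosodium glutamate, 0.1 M glucose-1-phosphate, 1 mM MgCl2, 1 mM GTP and 0.5 mg/mL BSA. Samples were filtered through DEAE-cellulose and counted by scintillation. Values are means (N = 9 over four concentrations) ± SD.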

2008 [2] = test: 50% Growth inhibitory concentration( GI 50 ) by using 2008 human ovarian carcinoma cell lines.; assay type: functional
Outline: (§2)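 Cultured human tumor cells were seeded at 500-2000 cells/well, allowed to attach for 48 h, then exposed continuously for 48 h to DMSO vehicle or agent at five concentrations (e.g., 50-0.08 μM, 10-0.016 μM or 1-0.0016 μM series), each in quadruplicate. A time-zero plate was included. Cell number was read by MTS/phenazine methanesulfonate at A490-A630. Values are means (N = 4 over 10 concentrations) ± SD.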

PC-3 [3] = test: 50% Growth inhibitory concentration by using PC -3 human prostate carcinoma cell lines (48h continuous exposure); assay type: functional; settings: PC-3, 48 h; outline: as §2
A2780 [4] = test: Compound was tested for Tubulin polymerization inhibition by using human ovarian cancer cell lines.; assay type: functional
Outline: (§3)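 Tubulin (10 μM final, 1 mg/mL) was preincubated with agent in DMSO (4% v/v final) and 0.8 M monosodium glutamate for 15 min at 30 °C, then cooled to 0 °C and GTP (0.4 mM final) added. Turbidity at 350 nm was followed for 20 min at 30 °C. […] Values are averages of two determinations.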

Tubulin (Bos taurus) [5] = test: Inhibition of tubulin polymerization of purified bovine brain tubulin
MCF7 = test: Tested for 50% growth inhibitory concentration by using MCF-7 cell lines.; assay type: functional; settings: Homo sapiens; outline: as §2
A2780 [6] = test: Compound was tested for colchicine Binding Inhibition by using human ovarian carcinoma cell line (at 5 uM ); assay type: functional; outline: as §1
MDA-MB-231 = test: Compound was tested for 50% Growth Inhibitory concentration by using MDA-MB-231 cell lines.; assay type: functional; settings: Homo sapiens; outline: as §2
A2780 [7] = test: Compound was tested for Tubulin polymerization inhibition by using human ovarian carcinoma cell lines.; assay type: functional; outline: as §3
2008 [8] = test: Compound was tested for 50% growth inhibitory concentration by using human ovarian carcinoma cell lines (2008); assay type: functional; outline: as §2
PC-3 [9] = test: Compound was tested for 50% growth inhibitory concentration by using human prostate carcinoma cell lines (PC -3); assay type: functional; outline: as §2
Tubulin (Bos taurus) [10] = test: Ability to inhibit the GTP/glutamate-induced polymerization of tubulin
A2780 [11] = test: Compound was tested for 50% Growth Inhibitory concentration by using A2780 cell lines.; settings: Homo sapiens
A2780 [12] = test: Compound was tested for colchicine binding inhibition by using human ovarian carcinoma cell line (at 5 uM ); assay type: functional; outline: as §1

Structure (SMILES) | inhibition at 5 µM (A2780 [1]) [%] | pIC50 (Tubulin (Bos taurus) [5]) | GI50 (MCF7) [nM] | also measured
C=CC[C@@H](CC/C(C)=C/C=C/CC/C=C\[C@@H]1COC(C(C)(C)C)=N1)OC | < 10 | – | – | GI50 2008 [2]: 450 nM; GI50 (PC-3 [3]): 6200 nM; TPI (A2780 [4]): 0%
COc1cc(CCCCCCCC(C)CCC(O)c2cccs2)cc(OC)c1OC (configuration not stated) | < 10 | – | – | GI50 2008 [2]: 26000 nM; GI50 (PC-3 [3]): 21000 nM; TPI (A2780 [4]): 15%
C=CC[C@@H](CC/C(C)=C/C=C/CC/C=C\[C@H](CSC(=O)[C@@H]1C[C@@H]1C)NC(C)=O)OC | 9 | 5.82 | 4200 | –
CCCCCCCc1cccc(CC/C=C\[C@@H]2CSC([C@@H]3C[C@@H]3C)=N2)c1 | – | < 4.30 | – | –
C=CCCC1=N[C@H](/C=C\CC/C=C/C=C(\C)CC[C@H](CC=C)OC)CS1 | 83 | 6.04 | 300 | –
C=CC[C@@H](CC[C@@]1(C)C[C@@H]1[C@H]1C[C@@H]1CC/C=C\[C@@H]1CSC([C@@H]2C[C@@H]2C)=N1)OC | – | – | – | inhibition at 5 µM (A2780 [6]): < 10%; GI50 (MDA-MB-231): > 50000 nM; TPI (A2780 [7]): 0%; GI50 2008 [8]: > 50000 nM; GI50 (PC-3 [9]): > 50000 nM
C=CC[C@@H](CC/C(C)=C/C=C/CC/C=C\[C@@H]1CSC([C@H]2C[C@@H]2C)=N1)OC | 88 | 6.11 | 990 | –
C=CCC1(CC/C(C)=C/C=C/CC/C=C\[C@@H]2CSC([C@@H]3C[C@@H]3C)=N2)OCCO1 | 92 | 6.11 | 30 | –
C=CC[C@H](CC/C(C)=C/C=C/CC/C=C\[C@@H]1CSC([C@@H]2C[C@@H]2C)=N1)OC | 56 | 6.17 | 180 | –
C=CC[C@@H](CC/C(C)=C/C=C/CC/C=C\[C@H](CSC)NC(C)=O)OC | 12 | 5.48 | 5200 | –
C=CC[C@@H](CC/C(C)=C/C=C/CC/C=C\[C@@H]1CSC([C@H]2C[C@H]2C)=N1)OC | 48 | 5.68 | 360 | –
CCC[C@@H](CC/C(C)=C/C=C/CC/C=C\[C@@H]1CSC([C@@H]2C[C@@H]2C)=N1)OC | 85 | 5.92 | 50 | –
C=CC[C@@H](CC/C(C)=C/C=C/CC/C=C\[C@@H]1CSC(C(C)(C)C)=N1)OC | 35 | – | – | GI50 2008 [2]: 220 nM; GI50 (PC-3 [3]): 130 nM; TPI (A2780 [4]): 100%
COc1cc(/C=N\OC/C=C/C=C(\C)CCC(O)c2cccs2)cc(OC)c1OC (configuration not stated) | – | – | – | inhibition at 5 µM (A2780 [6]): 48%; GI50 (MDA-MB-231): 120 nM; TPI (A2780 [7]): 100%; pIC50 (Tubulin (Bos taurus) [10]): 6.77; GI50 2008 [8]: 240 nM; GI50 (PC-3 [9]): 250 nM
CCCCCCCCCCCC/C=C\[C@@H]1CSC([C@@H]2C[C@@H]2C)=N1 | – | < 4.30 | – | –
C=CC[C@@H](CC/C(C)=C/C=C\CC/C=C\[C@@H]1CSC([C@@H]2C[C@@H]2C)=N1)OC [CURACIN B] | 56 | 6.09 | 320 | –
COC[C@H]1C[C@H]1C1=NC(COC/C=C(\C)CC/C=C(\C)CCC=C(C)C)CS1 (some centres not stated) | – | – | – | GI50 (A2780 [11]): > 25000 nM
C=CC[C@@H](CC[C@@]1(C)C[C@@H]1[C@H]1C[C@@H]1CC/C=C\[C@@H]1COC([C@@H]2C[C@@H]2C)=N1)OC | – | – | – | GI50 (MDA-MB-231): 18000 nM; inhibition at 5 µM (A2780 [12]): < 10%; TPI (A2780 [7]): 59%; GI50 2008 [8]: 18000 nM; GI50 (PC-3 [9]): 49000 nM
C=CC[C@@H](CC/C(C)=C/C=C/CC/C=C\c1csc(C(C)(C)C)n1)OC | 38 | – | – | GI50 2008 [2]: 300 nM; GI50 (PC-3 [3]): 240 nM; TPI (A2780 [4]): 100%
